Experiments:
[1] = molecular target: T1, 5-hydroxytryptamine receptor 3A (Cavia porcellus, UniProt O70212); test: Intrinsic activity at 5HT3 receptor in spontaneously beating guinea pig right atrium assessed as positive chronotropic potency relative to serotonin
T1 sequence (O70212 whole entry): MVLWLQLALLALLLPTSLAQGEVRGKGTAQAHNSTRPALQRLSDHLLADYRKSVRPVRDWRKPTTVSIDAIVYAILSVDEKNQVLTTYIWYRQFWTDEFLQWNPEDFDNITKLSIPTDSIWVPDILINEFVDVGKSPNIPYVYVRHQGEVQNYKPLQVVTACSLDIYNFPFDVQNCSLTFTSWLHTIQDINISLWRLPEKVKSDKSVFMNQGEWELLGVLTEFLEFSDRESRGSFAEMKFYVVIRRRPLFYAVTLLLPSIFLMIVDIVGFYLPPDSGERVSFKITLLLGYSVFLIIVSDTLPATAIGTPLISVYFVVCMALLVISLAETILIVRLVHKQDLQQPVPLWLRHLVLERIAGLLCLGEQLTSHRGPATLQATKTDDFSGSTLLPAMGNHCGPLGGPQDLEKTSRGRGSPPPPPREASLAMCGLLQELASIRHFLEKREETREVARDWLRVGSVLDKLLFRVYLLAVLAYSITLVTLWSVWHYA

[2] = molecular target: T2, 5-hydroxytryptamine receptor 3A (Rattus norvegicus, UniProt P35563); test: Displacement of [3H]LY278584 from 5HT3 receptor in rat cortical homogenate; conditions: read-out: Ki
T2 sequence (P35563 whole entry): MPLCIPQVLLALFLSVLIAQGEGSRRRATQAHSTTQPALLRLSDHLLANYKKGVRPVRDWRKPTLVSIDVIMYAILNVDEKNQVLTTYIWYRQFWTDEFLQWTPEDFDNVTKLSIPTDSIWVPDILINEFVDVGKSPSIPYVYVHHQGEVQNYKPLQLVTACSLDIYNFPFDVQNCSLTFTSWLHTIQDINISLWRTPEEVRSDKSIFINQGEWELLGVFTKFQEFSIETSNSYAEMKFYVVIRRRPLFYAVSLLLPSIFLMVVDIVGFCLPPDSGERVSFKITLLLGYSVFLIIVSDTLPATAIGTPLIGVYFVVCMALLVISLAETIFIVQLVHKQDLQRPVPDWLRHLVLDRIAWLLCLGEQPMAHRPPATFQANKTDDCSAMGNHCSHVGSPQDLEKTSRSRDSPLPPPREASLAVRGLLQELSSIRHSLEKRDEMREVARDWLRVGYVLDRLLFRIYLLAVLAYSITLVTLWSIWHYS
Method in brief: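 Rat cortical homogenate, competition against [3H]LY278584 binding. Ki is the concentration giving half-maximal inhibition of binding, as the mean ± S.E.M. of three determinations.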

D(2) dopamine receptor = D(2) dopamine receptor (Rattus norvegicus, UniProt P61169); test: Displacement of [3H]spiperone from dopamine D2 receptor in rat striatum
D(2) dopamine receptor, sequence (P61169 whole entry): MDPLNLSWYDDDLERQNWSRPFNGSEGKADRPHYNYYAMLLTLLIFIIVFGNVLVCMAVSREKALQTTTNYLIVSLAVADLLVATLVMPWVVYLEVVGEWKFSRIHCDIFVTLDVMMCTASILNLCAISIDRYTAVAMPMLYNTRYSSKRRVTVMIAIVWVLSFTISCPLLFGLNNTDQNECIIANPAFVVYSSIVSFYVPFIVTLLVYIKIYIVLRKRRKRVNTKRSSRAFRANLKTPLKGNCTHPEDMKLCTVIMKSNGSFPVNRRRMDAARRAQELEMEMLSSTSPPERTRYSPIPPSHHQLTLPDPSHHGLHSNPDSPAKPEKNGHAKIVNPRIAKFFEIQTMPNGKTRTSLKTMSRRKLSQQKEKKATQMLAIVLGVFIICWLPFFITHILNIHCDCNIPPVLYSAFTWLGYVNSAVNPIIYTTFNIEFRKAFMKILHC

Rattus norvegicus = test: Plasma concentration in rat at 0.25 mg/kg, iv; type: ADME, organism-based; set-up: dose 0.25 mg/kg, route intravenous; conditions: in vivo, BLD = below limit of detection
Method in brief: (§1)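 Rats dosed iv at 0.25–1 mg/kg and sacrificed 30 min after injection. Mean ± SEM of three animals. Brain/plasma ratio assumes 1 g tissue equals 1 mL water.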

[3] = molecular target: T3, 5-hydroxytryptamine receptor 1A (Rattus norvegicus, UniProt P19327); test: Displacement of [3H]8-OHDPAT from 5HT1A receptor in rat hippocampus; type: tissue-based
T3 sequence (P19327 whole entry): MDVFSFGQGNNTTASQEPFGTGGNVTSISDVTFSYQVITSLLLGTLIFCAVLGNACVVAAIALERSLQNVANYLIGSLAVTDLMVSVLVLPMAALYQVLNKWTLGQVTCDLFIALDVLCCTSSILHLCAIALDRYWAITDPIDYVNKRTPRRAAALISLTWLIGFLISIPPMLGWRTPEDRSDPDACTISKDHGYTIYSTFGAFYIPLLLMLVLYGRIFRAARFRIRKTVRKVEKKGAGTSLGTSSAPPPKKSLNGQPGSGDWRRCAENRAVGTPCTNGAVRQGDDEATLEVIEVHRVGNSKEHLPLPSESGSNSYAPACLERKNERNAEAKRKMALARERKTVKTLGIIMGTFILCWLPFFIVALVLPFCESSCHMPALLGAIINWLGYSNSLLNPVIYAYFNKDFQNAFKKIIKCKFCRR

[4] = Ratio of drug level from brain to plasma in rat at 0.5 mg/kg, iv; type: ADME, organism-based; set-up: dose 0.5 mg/kg, route intravenous
Method in brief: (§2)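 Rats given a single iv injection (0.25–1 mg/kg) and killed 30 min afterwards. Brain/plasma ratio calculated assuming 1 g tissue equals 1 mL water. Three animals per dose, mean ± SEM.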

[5] = molecular target: 5-hydroxytryptamine receptor 4 (Cavia porcellus, UniProt O70528); test: Displacement of [3H]GR-113808 from 5HT4 receptor in guinea pig striatum
5-hydroxytryptamine receptor 4, sequence (O70528 whole entry): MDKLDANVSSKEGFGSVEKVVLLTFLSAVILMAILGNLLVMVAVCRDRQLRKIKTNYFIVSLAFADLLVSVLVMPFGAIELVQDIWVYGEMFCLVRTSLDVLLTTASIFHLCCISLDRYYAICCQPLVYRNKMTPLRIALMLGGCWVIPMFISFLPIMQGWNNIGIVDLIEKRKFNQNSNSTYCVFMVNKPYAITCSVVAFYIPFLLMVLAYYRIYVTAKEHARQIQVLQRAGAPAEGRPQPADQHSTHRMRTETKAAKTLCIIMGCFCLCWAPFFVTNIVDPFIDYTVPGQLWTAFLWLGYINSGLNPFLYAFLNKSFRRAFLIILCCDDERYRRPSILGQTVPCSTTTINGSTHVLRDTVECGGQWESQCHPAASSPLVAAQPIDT

[6] = molecular target: 5-hydroxytryptamine receptor 2A (Rattus norvegicus, UniProt P14842); test: Displacement of [3H]ketanserin from 5HT2A receptor in rat cortex
5-hydroxytryptamine receptor 2A, sequence (P14842 whole entry): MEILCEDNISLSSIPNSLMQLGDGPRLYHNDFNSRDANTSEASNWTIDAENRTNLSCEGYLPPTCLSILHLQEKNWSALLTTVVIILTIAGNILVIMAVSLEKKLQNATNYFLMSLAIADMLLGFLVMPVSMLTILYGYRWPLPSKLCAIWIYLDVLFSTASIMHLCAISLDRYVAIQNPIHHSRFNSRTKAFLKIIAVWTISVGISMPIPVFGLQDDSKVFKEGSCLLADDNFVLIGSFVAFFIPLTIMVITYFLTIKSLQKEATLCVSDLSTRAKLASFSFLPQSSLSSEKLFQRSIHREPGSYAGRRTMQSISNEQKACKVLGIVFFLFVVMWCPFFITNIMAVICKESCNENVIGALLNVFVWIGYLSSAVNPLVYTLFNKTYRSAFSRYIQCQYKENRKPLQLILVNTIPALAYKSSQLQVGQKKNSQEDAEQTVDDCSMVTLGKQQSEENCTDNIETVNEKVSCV

[7] = Ratio of drug level from brain to plasma in rat at 1 mg/kg, iv; type: ADME, organism-based; set-up: dose 1 mg/kg, route intravenous
Method in brief: as §2

Brain [8] = test: Drug level in rat brain at 1 mg/kg, iv; type: ADME, organism-based; set-up: dose 1 mg/kg, route intravenous; conditions: read-out: Drug uptake, in vivo
Method in brief: as §1

[9] = molecular target: T4, Alpha-2A adrenergic receptor (Rattus norvegicus, UniProt P22909); test: Displacement of [3H]RX821002 from adrenergic alpha2 receptor in rat cortex
T4 sequence (P22909 whole entry): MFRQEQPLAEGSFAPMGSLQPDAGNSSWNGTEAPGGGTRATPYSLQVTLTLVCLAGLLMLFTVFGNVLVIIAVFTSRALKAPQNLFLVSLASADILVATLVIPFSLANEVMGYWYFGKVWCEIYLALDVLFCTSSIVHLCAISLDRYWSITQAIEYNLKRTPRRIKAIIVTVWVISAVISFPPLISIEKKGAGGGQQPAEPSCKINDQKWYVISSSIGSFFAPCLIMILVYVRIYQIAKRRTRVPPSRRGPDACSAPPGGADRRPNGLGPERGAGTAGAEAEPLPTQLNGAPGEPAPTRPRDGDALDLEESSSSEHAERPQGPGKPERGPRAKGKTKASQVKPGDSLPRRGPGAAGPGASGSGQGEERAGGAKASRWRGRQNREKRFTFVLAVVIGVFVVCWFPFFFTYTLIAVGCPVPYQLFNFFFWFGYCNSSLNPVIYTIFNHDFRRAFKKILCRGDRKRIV

D(1A) dopamine receptor = D(1A) dopamine receptor (Rattus norvegicus, UniProt P18901); test: Displacement of [3H]SCH-23390 from dopamine D1 receptor in rat striatum
D(1A) dopamine receptor, sequence (P18901 whole entry): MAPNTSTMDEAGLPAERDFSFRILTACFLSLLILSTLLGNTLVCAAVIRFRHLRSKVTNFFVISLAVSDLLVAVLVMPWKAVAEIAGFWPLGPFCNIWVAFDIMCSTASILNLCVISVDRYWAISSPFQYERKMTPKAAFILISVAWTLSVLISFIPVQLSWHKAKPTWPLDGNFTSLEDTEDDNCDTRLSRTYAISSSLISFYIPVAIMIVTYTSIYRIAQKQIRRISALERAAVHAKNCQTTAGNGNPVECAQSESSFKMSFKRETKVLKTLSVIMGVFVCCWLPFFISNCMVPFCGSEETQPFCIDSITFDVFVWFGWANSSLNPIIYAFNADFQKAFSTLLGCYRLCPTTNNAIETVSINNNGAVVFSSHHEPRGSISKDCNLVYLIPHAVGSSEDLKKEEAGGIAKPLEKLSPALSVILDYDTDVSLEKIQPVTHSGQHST

[10] = molecular target: T1, 5-hydroxytryptamine receptor 3A; test: Antagonist activity at 5HT3 receptor in spontaneously beating guinea pig right atrium assessed as inhibition of serotonin-induced maximum response by noncompetitive binding assay; type: tissue-based, Cardiac atrium; conditions: read-out: IC50
Method in brief: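 Spontaneously beating guinea pig right atria, exposed 30 min to test compound at 10 μM, followed by cumulative 5-HT log concentration-response curves versus control. Mean ± SEM of five to seven observations.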

Brain [11] = test: Drug level in rat brain at 0.5 mg/kg, iv; type: ADME, organism-based; set-up: dose 0.5 mg/kg, route intravenous; conditions: in vivo, read-out: Drug uptake
Method in brief: as §1

SMILES | EC50 [1] [nM] | Ki [2] [nM] | Ki (D(2) dopamine receptor) [nM] | Cp (Rattus norvegicus) | Ki [3] [nM] | Kp [4] | Ki [5] [nM] | Ki [6] [nM] | Kp [7] | concentration (Brain [8]) [nM] | Ki [9] [nM] | Ki (D(1A) dopamine receptor) [nM] | IC50 [10] [nM] | concentration (Brain [11]) [nM]
CN1CCN(c2nc3ncccc3n3cccc23)CC1 | 340 | 2.4 |  |  |  |  |  |  |  |  |  |  |  | 
Fc1ccc2c(c1)nc(N1CCN(Cc3cnc[nH]3)CC1)c1cccn12 |  | 0.68 | > 10000 | BLD | > 10000 | 1.3 | > 10000 | > 10000 | 1 | 210 | > 10000 | > 10000 | 270 | 90

Source: ChEMBL document CHEMBL1154626, “Novel, potent, and selective quinoxaline-based 5-HT(3) receptor ligands. 1. Further structure-activity relationships and pharmacological characterization” (J Med Chem, 2009)
